Assay results from ChEMBL document CHEMBL4765302, “Design, synthesis and biological evaluation of novel histone deacetylase1/2 (HDAC1/2) and cyclin-dependent Kinase2 (CDK2) dual inhibitors against malignant cancer” (Eur J Med Chem, 2020).

Legend:
NCI-H460 [1] = assay: Antiproliferative activity against human H460 cells assessed as reduction in cell growth at 2 uM incubated for 72 hrs by CCK-8 assay relative to control; format: functional
HeLa [2] = assay: Induction of apoptosis in human HeLa cells assessed as viable cells at 2 uM incubated for 48 hrs by annexin V-FITC and PI staining based flow cytometry (reference value: 98.5 %); format: functional; settings: read-out: Activity
Histone deacetylase 2 = Histone deacetylase 2 (Homo sapiens, UniProt Q92769); assay: Inhibition of recombinant human HDAC2 using FLUOR-DE-LYS-Green as substrate incubated for 10 mins followed by substrate addition and measured after 30 mins by fluorescence based assay
Sequence of Histone deacetylase 2 (Q92769 whole entry): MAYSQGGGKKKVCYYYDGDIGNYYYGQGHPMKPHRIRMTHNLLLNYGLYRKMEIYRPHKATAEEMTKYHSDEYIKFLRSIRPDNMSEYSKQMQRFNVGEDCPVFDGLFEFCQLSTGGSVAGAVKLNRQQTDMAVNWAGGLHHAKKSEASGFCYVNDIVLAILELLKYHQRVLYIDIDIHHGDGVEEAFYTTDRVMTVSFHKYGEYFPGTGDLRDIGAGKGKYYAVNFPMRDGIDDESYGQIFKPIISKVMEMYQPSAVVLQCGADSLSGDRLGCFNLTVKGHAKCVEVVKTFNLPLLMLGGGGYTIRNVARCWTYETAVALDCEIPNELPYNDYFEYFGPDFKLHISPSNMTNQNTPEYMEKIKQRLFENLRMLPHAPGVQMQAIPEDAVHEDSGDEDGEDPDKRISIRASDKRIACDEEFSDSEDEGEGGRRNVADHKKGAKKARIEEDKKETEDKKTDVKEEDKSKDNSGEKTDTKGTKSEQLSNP
Summary of the method: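 IC50 values reported as means of at least two separate determinations, expressed as mean ±SD.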

HCT-116 [3] = assay: Induction of apoptosis in human HCT-116 cells assessed as late apoptotic cells at 2 uM incubated for 48 hrs by annexin V-FITC and PI staining based flow cytometry (reference value: 1.88 %); format: functional
HeLa [4] = assay: Induction of apoptosis in human HeLa cells assessed as necrotic cells at 2 uM incubated for 48 hrs by annexin V-FITC and PI staining based flow cytometry (reference value: 0.124 %); format: functional
HeLa [5] = assay: Antiproliferative activity against human HeLa cells assessed as reduction in cell growth incubated for 72 hrs by CCK-8 assay; format: functional, cell-based
Summary of the method: (§1)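 IC50 by CCK-8 assay across five solid-tumour lines (HCT116, HepG2, H460, HeLa, A375). Run only for compounds chosen after the single-concentration screen, with CS055 and roscovitine as references.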

HCT-116 [6] = assay: Antiproliferative activity against human HCT-116 cells assessed as reduction in cell growth incubated for 72 hrs by CCK-8 assay; format: functional, cell-based; settings: HCT-116, 72 h; summary of the method: as §1
HCT-116 [7] = assay: Induction of apoptosis in human HCT-116 cells assessed as necrotic cells at 2 uM incubated for 48 hrs by annexin V-FITC and PI staining based flow cytometry (reference value: 0.124 %); format: functional
HCT-116 [8] = assay: Induction of apoptosis in human HCT-116 cells assessed as viable cells at 2 uM incubated for 48 hrs by annexin V-FITC and PI staining based flow cytometry (reference value: 93.9 %); format: functional; settings: read-out: Activity
NCI-H460 [9] = assay: Induction of apoptosis in human NCI-H460 cells assessed as late apoptotic cells at 2 uM incubated for 48 hrs by annexin V-FITC and PI staining based flow cytometry (reference value: 6.11 %); format: functional
HCT-116 [10] = assay: Antiproliferative activity against human HCT-116 cells assessed as reduction in cell growth at 8 uM incubated for 72 hrs by CCK-8 assay relative to control; format: functional
HeLa [11] = assay: Induction of apoptosis in human HeLa cells assessed as early apoptotic cells at 2 uM incubated for 48 hrs by annexin V-FITC and PI staining based flow cytometry (reference value: 0.528 %); format: functional
HepG2 [12] = assay: Antiproliferative activity against human HepG2 cells assessed as reduction in cell growth incubated for 72 hrs by CCK-8 assay; format: functional, cell-based; settings: HepG2, 72 h; summary of the method: as §1
NCI-H460 [13] = assay: Induction of apoptosis in human NCI-H460 cells assessed as necrotic cells at 2 uM incubated for 48 hrs by annexin V-FITC and PI staining based flow cytometry (reference value: 0.632 %); format: functional
NCI-H460 [14] = assay: Induction of apoptosis in human NCI-H460 cells assessed as viable cells at 2 uM incubated for 48 hrs by annexin V-FITC and PI staining based flow cytometry (reference value: 90.4 %); format: functional; settings: read-out: Activity
NCI-H460 [15] = assay: Antiproliferative activity against human NCI-H460 cells assessed as reduction in cell growth incubated for 72 hrs by CCK-8 assay; format: functional, cell-based; settings: NCI-H460, 72 h; summary of the method: as §1
HCT-116 [16] = assay: Induction of apoptosis in human HCT-116 cells assessed as early apoptotic cells at 2 uM incubated for 48 hrs by annexin V-FITC and PI staining based flow cytometry (reference value: 4.14 %); format: functional
A-375 [17] = assay: Induction of apoptosis in human A-375 cells assessed as early apoptotic cells at 2 uM incubated for 48 hrs by annexin V-FITC and PI staining based flow cytometry (reference value: 1.34 %); format: functional
HepG2 [18] = assay: Antiproliferative activity against human HepG2 cells assessed as reduction in cell growth at 2 uM incubated for 72 hrs by CCK-8 assay relative to control; format: functional
HCT-116 [19] = assay: Antiproliferative activity against human HCT-116 cells assessed as reduction in cell growth at 2 uM incubated for 72 hrs by CCK-8 assay relative to control; format: functional
A-375 [20] = assay: Induction of apoptosis in human A-375 cells assessed as necrotic cells at 2 uM incubated for 48 hrs by annexin V-FITC and PI staining based flow cytometry (reference value: 0.139 %); format: functional
A-375 [21] = assay: Induction of apoptosis in human A-375 cells assessed as viable cells at 2 uM incubated for 48 hrs by annexin V-FITC and PI staining based flow cytometry (reference value: 96.3 %); format: functional; settings: read-out: Activity
A-375 [22] = assay: Induction of apoptosis in human A-375 cells assessed as late apoptotic cells at 2 uM incubated for 48 hrs by annexin V-FITC and PI staining based flow cytometry (reference value: 2.24 %); format: functional
A-375 [23] = assay: Antiproliferative activity against human A-375 cells assessed as reduction in cell growth incubated for 72 hrs by CCK-8 assay; format: functional, cell-based; settings: A-375, 72 h; summary of the method: as §1
NCI-H460 [24] = assay: Induction of apoptosis in human NCI-H460 cells assessed as early apoptotic cells at 2 uM incubated for 48 hrs by annexin V-FITC and PI staining based flow cytometry (reference value: 2.88 %); format: functional
HepG2 [25] = assay: Antiproliferative activity against human HepG2 cells assessed as reduction in cell growth at 8 uM incubated for 72 hrs by CCK-8 assay relative to control; format: functional
HeLa [26] = assay: Induction of apoptosis in human HeLa cells assessed as late apoptotic cells at 2 uM incubated for 48 hrs by annexin V-FITC and PI staining based flow cytometry (reference value: 0.870 %); format: functional
NCI-H460 [27] = assay: Antiproliferative activity against human H460 cells assessed as reduction in cell growth at 8 uM incubated for 72 hrs by CCK-8 assay relative to control; format: functional

SMILES	inhibition at 2 µM (NCI-H460 [1]) [%]	viability at 2 µM (HeLa [2]) [%]	Activity (HCT-116 [3]) [%]	Activity (HeLa [4]) [%]	IC50 (HeLa [5]) [µM]	IC50 (HCT-116 [6]) [µM]	Activity (HCT-116 [7]) [%]	viability at 2 µM (HCT-116 [8]) [%]	Activity (NCI-H460 [9]) [%]	inhibition at 8 µM (HCT-116 [10]) [%]	Activity (HeLa [11]) [%]	IC50 (HepG2 [12]) [µM]	Activity (NCI-H460 [13]) [%]	viability at 2 µM (NCI-H460 [14]) [%]	IC50 (NCI-H460 [15]) [µM]	Activity (HCT-116 [16]) [%]	Activity (A-375 [17]) [%]	inhibition at 2 µM (HepG2 [18]) [%]	inhibition at 2 µM (HCT-116 [19]) [%]	Activity (A-375 [20]) [%]	further results
Nc1ccc(F)cc1NC(=O)c1ccc(CNC(=O)/C=C/c2cccnc2)cc1	1.73	98.3	3.12	0.103	11	1.49	0.985	41.3	15.1	73.4	0.555	11.7	0.543	69.6	13.3	54.6	14.2	8.36	65.7	1.73	IC50 (Histone deacetylase 2): 0.0665 µM; viability at 2 µM (A-375 [21]): 34.5%; Activity (A-375 [22]): 49.5%; IC50 (A-375 [23]): 6.72 µM; Activity (NCI-H460 [24]): 14.7%; inhibition at 8 µM (HepG2 [25]): 40.6%; Activity (HeLa [26]): 1.04%; inhibition at 8 µM (NCI-H460 [27]): 38.2%
CC[C@H](CO)Nc1nc(NCc2ccccc2)c2ncn(C(C)C)c2n1 [SELICICLIB]	7.73	88.4	4.24	0.424	11.2	6.76	0.24	11.6	36	29.1	4.04	8.53	3.09	47	11.9	83.9	7.03	12	23.5	0.189	viability at 2 µM (A-375 [21]): 50.5%; Activity (A-375 [22]): 42.3%; IC50 (A-375 [23]): 11.8 µM; Activity (NCI-H460 [24]): 14%; inhibition at 8 µM (HepG2 [25]): 22.1%; Activity (HeLa [26]): 7.16%; inhibition at 8 µM (NCI-H460 [27]): 15.6%
